Here are results for six compounds from PMC3648642 (Journal of medicinal chemistry, 2013).

In data set [1] the target is T1, TSPO (Rattus norvegicus, UniProt P16257). The data set is described as follows: Radioligand displacement of 3H-PK 11195 in C6 glioma cell lysate. It is filed as binding. Particulars: for decrease in affinity with respect to parent compound: R2 hydrogen replaced with methyl. (Displacement assays read how much labelled ligand stays bound in the presence of the test substance.)

Data set [2] addresses TSPO. The settings on record: high-affinity TSPO ligand for comparison; cited from earlier work.
The conditions of data set [3]: within the first 12 minutes post-administration; cited from earlier work.
Data set [4] in a line: Radio-HPLC of radiometabolites in plasma during PET scanning. It is filed as in vivo, rat. Particulars: 2, 12, 30, 60, 90 min.
Data set [5] addresses T1, TSPO. The data set is described as follows: Biodistribution and specific binding. It is filed as in vivo, rats. The gist of the method: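 Normal rats received an infusion of the 18F-labelled test compound (radiochemical purity >99%, specific activity >4203 Ci/mmol). Tissues were harvested 60 minutes after infusion, and their radioactivity was counted. Values are expressed as percentage of injected dose per gram of tissue (%ID/g).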

Another data set has as its system C6 glioma. It is filed as in vivo, Wistar rats. Summed up: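 C6 glioma-bearing Wistar rats were given the 18F-labelled test compound (radiochemical purity >99%) and imaged by 90-minute dynamic microPET. Time-activity curves were drawn for tumor, normal brain and plasma across eight representative studies. Plasma radiometabolites were analysed by radio-HPLC at 2, 12, 30, 60 and 90 min. Brains were processed post mortem for staining and immunohistochemistry.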

[6] abbreviates: bolus of non-radioactive 6b (10 mg/kg) at 30 minutes, 60-minute assay.

Turning to `CCN(CC)C(=O)Cc1c(-c2ccc(OC)cc2)nn2c(C)c(C)c(C)nc12` [Compound 5d], on TSPO [1], the “decrease in affinity with respect to parent compound” value is “approximately 10 fold”.
For orientation: Ki means a dissociation constant, usually derived from enzyme kinetics or from competition with a known ligand. `COc1ccccc1CN(C(C)=O)c1cnccc1Oc1ccccc1` [PBR28, N-(2-methoxybenzyl)-N-(4-phenoxypyridin-3-yl)acetamide]: the Ki on TSPO [2] was 4 nM.
As to `CCc1cc(CC)n2nc(-c3ccc(OCCF)cc3)c(CC(=O)N(CC)CC)c2n1` [Compound 6b, 2-(5,7-diethyl-2-(4-(2-fluoroethoxy)phenyl)pyrazolo[1,5-a]pyrimidin-3-yl)-N,N-diethylacetamide], at TSPO [1] (TSPO affinity), the “enhancement in affinity compared to 6a (DPA-714)” value was 36 fold.
As to `CCN(CC)C(=O)Cc1c(-c2ccc(OCCF)cc2)nn2c(C)c(C)c(C)nc12` [Compound 6d], on TSPO [1], the “decrease in affinity with respect to parent compound” value was “approximately 10 fold”.
`CCN(CC)C(=O)Cc1c(-c2ccc(OCC[18F])cc2)nn2c(C)cc(C)nc12` [^18F-6a, N,N-diethyl-2-(2-(4-(2-[^18F]fluoroethoxy)phenyl)-5,7-dimethylpyrazolo[1,5-a]pyrimidin-3-yl)acetamide]: the metabolism in plasma entry in data set [3] was “up to 30%”.
With `CCc1cc(CC)n2nc(-c3ccc(OCC[18F])cc3)c(CC(=O)N(CC)CC)c2n1` [^18F-6b, 2-(5,7-diethyl-2-(4-(2-[^18F]fluoroethoxy)phenyl)pyrazolo[1,5-a]pyrimidin-3-yl)-N,N-diethylacetamide], the “radioactive species detected in plasma” value in data set [4] is given as “the only radioactive species detected in plasma at all time points”. Besides, at TSPO [5] (60 minutes after infusion), the “accumulation in brain, testes, skull, and skeletal muscle” value is “Very minor accumulation”; the “accumulation in spleen, heart, kidney, and lung” value was “elevated accumulation”; the “uptake in liver, colon, small bowel, and stomach” value is “Moderate uptake”. Further, the “radioactivity in whole blood or urine” value on TSPO [5] (60 minutes post-administration) was “very little radio-activity”. Further, on TSPO [5] (setting [6]), the “activity in muscle or liver with displacement” value is recorded as “essentially unchanged with displacement”; the “activity in spleen, heart, kidney, and lung with displacement” value is “reduced to background levels”; the “activity in urine with displacement” value is recorded as “elevated with displacement”. Besides, the “tracer uptake in brain (tumor vs normal brain)” value in the data set on C6 glioma (dynamic PET, 90-minute acquisition) is “majority of tracer uptake in the brain was localized to the tumor”. In addition, the clearance from plasma result in the data set with C6 glioma (time-activity curve, 90-minute dynamic acquisition) was “quickly cleared from the plasma”.
